Reference: ChEMBL document CHEMBL3232768, “Structure-activity relationships of β-hydroxyphosphonate nucleoside analogues as cytosolic 5'-nucleotidase II potential inhibitors: synthesis, in vitro evaluation and molecular modeling studies” (Eur J Med Chem, 2014)

Tests used:
Homo sapiens = species on record: Homo sapiens; assay: Inhibition of recombinant C-terminal His-tagged cN2 N-terminal 30 amino acid deletion mutant (unknown origin) expressed in Escherichia coli BL21 using IMP as substrate at 1 mM after 5 mins by green malachite phosphate assay
In short: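 Enzyme was purified from E. coli BL21 carrying pET24b by His-Trap affinity and then Superdex 75 gel filtration. Final enzyme was 0.1 in 50 mM imidazole pH 6.5, 500 mM NaCl, 10 mM MgCl₂, 1 mM DTT on ice. The reaction was started with 50 IMP plus equimolar Mg²⁺ and run 5 min at 37 °C. Malachite green reagent stopped it; released phosphate was read above 630 nm against a phosphate calibration curve.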

[1] = Competitive inhibition of recombinant C-terminal His-tagged cN2 N-terminal 30 amino acid deletion mutant (unknown origin) expressed in Escherichia coli BL21 using IMP as substrate by double reciprocal plot analysis; design: species or system Homo sapiens
In short: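 Kinetic assay with His-Trap and Superdex 75-purified enzyme at 0.1. Buffer was 50 mM imidazole pH 6.5, 500 mM NaCl, 10 mM MgCl₂, 1 mM DTT, with enzyme and substrate freshly prepared in it. Rate constants were measured at IMP from 200 to 3 mM to derive Ki. It was also used for compounds that react with the malachite green colorant.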

| inhibition (Homo sapiens) [%] | SMILES | Ki [1] [mM] |
| --- | --- | --- |
| 20 | O=c1ccn([C@@H](CO)O[C@@H](CO)[C@H](O)CP(=O)(O)O)c(=O)[nH]1 |  |
| 46 | CC(C)(C)C#Cc1cn([C@@H]2O[C@H]([C@H](O)CP(=O)(O)O)[C@@H](O)[C@H]2O)c(=O)nc1N | 7.33 |
| 11 | CCOP(=O)(C[C@@H](O)[C@H]1O[C@@H](n2ccc(=O)[nH]c2=O)[C@H](O)[C@@H]1O)OCC |  |
| 25 | O=c1ccn([C@@H]2O[C@H]([C@H](O)CP(=O)(O)O)[C@H](O)[C@H]2O)c(=O)[nH]1 |  |
|  | CC(C)(C)C#Cc1cn([C@@H]2O[C@H]([C@H](O)CP(=O)(O)O)[C@@H](O)[C@H]2O)c(=O)[nH]c1=O | 5.94 |
|  | O=c1[nH]c(=O)n([C@@H]2O[C@H]([C@H](O)CP(=O)(O)O)[C@@H](O)[C@H]2O)cc1/C=C/c1ccccc1 | 3.36 |
| 18 | CCOP(=O)(C[C@@H](O)[C@H]1O[C@@H](n2ccc(N)nc2=O)[C@H](O)[C@@H]1O)OCC |  |
| 43 | O=c1ccn([C@@H]2O[C@H]([C@@H](O)CP(=O)(O)O)[C@@H](O)[C@H]2O)c(=O)[nH]1 |  |
| 25 | O=c1ccn([C@@H]2O[C@H]([C@H](O)CP(=O)(O)O)[C@H](O)[C@@H]2O)c(=O)[nH]1 | > 50 |
| 10 | CCOP(=O)(C[C@@H](O)[C@H](CO)O[C@H](CO)n1ccc(=O)[nH]c1=O)OCC |  |
| 2 | CCOP(=O)(C[C@@H](O)[C@H]1O[C@@H](n2ccc(=O)[nH]c2=O)[C@@H](O)[C@@H]1O)OCC |  |
| 45 | CCCCC#Cc1cn([C@@H]2O[C@H]([C@H](O)CP(=O)(O)O)[C@@H](O)[C@H]2O)c(=O)[nH]c1=O |  |
| 21 | CCOP(=O)(C[C@@H](O)[C@H](CO)O[C@H](CO)n1ccc(N)nc1=O)OCC |  |
|  | O=c1[nH]c(=O)n([C@@H]2O[C@H]([C@H](O)CP(=O)(O)O)[C@@H](O)[C@H]2O)cc1C#Cc1ccccc1 | 2.18 |
| 25 | O=c1ccn([C@@H]2O[C@H]([C@H](O)CP(=O)(O)O)[C@@H](O)[C@@H]2O)c(=O)[nH]1 | > 100 |
| 72 | O=c1ccn([C@@H]2O[C@H]([C@H](O)CP(=O)(O)O)[C@@H](O)[C@H]2O)c(=O)[nH]1 | 2.08 |
| 48 | Nc1ccn([C@@H]2O[C@H]([C@H](O)CP(=O)(O)O)[C@H](O)[C@H]2O)c(=O)n1 | 8.9 |
| 85 | Nc1ccn([C@@H]2O[C@H]([C@H](O)CP(=O)(O)O)[C@@H](O)[C@H]2O)c(=O)n1 | 1.74 |
| 40 | CCCCC#Cc1cn([C@@H]2O[C@H]([C@H](O)CP(=O)(O)O)[C@@H](O)[C@H]2O)c(=O)nc1N |  |
|  | Nc1nc(=O)n([C@@H]2O[C@H]([C@H](O)CP(=O)(O)O)[C@@H](O)[C@H]2O)cc1/C=C/c1ccccc1 | 1.14 |
|  | Nc1nc(=O)n([C@@H]2O[C@H]([C@H](O)CP(=O)(O)O)[C@@H](O)[C@H]2O)cc1C#Cc1ccccc1 | 8.85 |
| 26 | CCOP(=O)(C[C@@H](O)[C@H]1O[C@@H](n2ccc(=O)[nH]c2=O)[C@H](O)[C@H]1O)OCC |  |
| 35 | Nc1ccn([C@@H]2O[C@H]([C@H](O)CP(=O)(O)O)[C@H](O)[C@@H]2O)c(=O)n1 | 11.1 |
| 60 | Nc1nc(=O)n([C@@H]2O[C@H]([C@H](O)CP(=O)(O)O)[C@@H](O)[C@H]2O)cc1-c1ccccc1 | 2.01 |
| 80 | Nc1ccn([C@@H]2O[C@H]([C@H](O)CP(=O)(O)O)[C@@H](O)[C@@H]2O)c(=O)n1 | 0.978 |
| 42 | Nc1ccn([C@@H]2O[C@H]([C@@H](O)CP(=O)(O)O)[C@@H](O)[C@H]2O)c(=O)n1 |  |
| 24 | O=c1[nH]c(=O)n([C@@H]2O[C@H]([C@H](O)CP(=O)(O)O)[C@@H](O)[C@H]2O)cc1-c1ccccc1 |  |
| 45 | Nc1ccn([C@@H](CO)O[C@@H](CO)[C@H](O)CP(=O)(O)O)c(=O)n1 | 4.06 |
| 20 | CCOP(=O)(C[C@@H](O)[C@H]1O[C@@H](n2ccc(N)nc2=O)[C@@H](O)[C@@H]1O)OCC |  |
